The list is not random: actives were taken first. Their share in the collection is about 3.5%.
PAFAH1B2 inh: PAFAH1B2 enzyme inhibitors, primary screen, biochemical, fluorescence polarization, human. Platelet-activating factor acetylhydrolase IB subunit alpha2 (Homo sapiens), P68402. recombinant PAFAH1B2, FP-rhodamine activity probe. inhibition, % at 3.39 µM. 340,000 compounds, 1.2% hits;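 active = inhibition above the mean of all tested compounds plus 3 SD, cut at about 24% in these data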;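 also: 0% = enzyme with DMSO and 100% = wells lacking PAFAH1B2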
Target sequence (P68402 whole entry, looked up): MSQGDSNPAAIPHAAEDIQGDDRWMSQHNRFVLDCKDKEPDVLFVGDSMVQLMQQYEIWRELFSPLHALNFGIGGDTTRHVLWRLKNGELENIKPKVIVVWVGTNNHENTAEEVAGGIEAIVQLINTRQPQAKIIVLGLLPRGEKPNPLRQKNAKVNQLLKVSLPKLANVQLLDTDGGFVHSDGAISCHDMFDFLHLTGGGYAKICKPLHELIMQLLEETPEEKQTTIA
pPAFAH FP inh: pPAFAH enzyme inhibitors, primary screen, biochemical, fluorescence polarization, human; Platelet-activating factor acetylhydrolase (Homo sapiens), Q13093; recombinant pPAFAH, FP-rhodamine probe fluorescence polarization; inhibition, % at 3.39 µM; 330,000 compounds, 1.5% hits; AID 463082, 2010;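 active = inhibition above the mean inhibition across the screen plus 3 SD, cut at about 25% in these data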;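 also: inhibitors block binding of the rhodamine activity-based probe so polarization drops; 0% = enzyme with DMSO and 100% = wells lacking pPAFAH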
PAFAH2 FP inh: PAFAH2 enzyme inhibitors, primary screen, biochemical, fluorescence polarization, human; 340,000 compounds, 0.99% hits; recombinant PAFAH2, FP-rhodamine activity probe; inhibition, % at 3.39 µM; AID 492956, 2010; Platelet-activating factor acetylhydrolase 2, cytoplasmic (Homo sapiens), Q99487;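 active = inhibition above the mean over all tested compounds plus 3 SD, cut at about 30% in these data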;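 also: inhibitors block probe labeling of enzyme so polarization drops; 0% = enzyme with DMSO and 100% = wells lacking PAFAH2 protein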
PREPL inhibitor: PREPL enzyme inhibitors, primary screen, biochemical, fluorescence polarization; Prolyl endopeptidase-like (Homo sapiens), Q4J6C6; recombinant PREPL, fluorescence polarization activity-based probe; inhibition, % at 5.96 µM; 320,000 compounds, 0.68% hits; in the data active = inhibition above about 43%;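 also: 0% = enzyme with DMSO and 100% = wells lacking enzyme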
Apaf1 inhib: inhibitors of human Apaf-1 apoptosome, primary screen, biochemical, DEVD-Rh110 fluorescence, uHTS; Apoptotic protease-activating factor 1 (Homo sapiens), O14727; reconstituted apoptosome caspase-3 activity; inhibition, % at 20 µM; 330,000 compounds, 0.71% hits; active = inhibition of at least 40% at 20 µM;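 also: plate controls were DMSO wells for no effect and DEVD-CHO caspase inhibitor wells for full effect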
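Assay system: Apoptosome proteins | Medium: pH 7.5 Hepes buffer with CHAPS, BSA, DTT | Also added: Cytochrome c and DEVD-Rh110 substrate | Times: 30 min plus 50 min, RT | Detection: Rhodamine 110 fluorescence at Ex 480/Em 540 nm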
PAFAH1B3 FP inh: PAFAH1B3 enzyme inhibitors, primary screen, biochemical, fluorescence polarization, human; recombinant PAFAH1B3, FP-rhodamine probe; 340,000 compounds, 0.28% hits; AID 492972, 2010; inhibition, % at 3.39 µM; Platelet-activating factor acetylhydrolase IB subunit alpha1 (Homo sapiens), Q15102;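 active = inhibition above the screen-wide average of all tested compounds plus 3 SD, cut at about 25% in these data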;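 also: 0% = enzyme with DMSO only and 100% = wells lacking PAFAH1B3 protein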
Target sequence (Q15102 whole entry, looked up): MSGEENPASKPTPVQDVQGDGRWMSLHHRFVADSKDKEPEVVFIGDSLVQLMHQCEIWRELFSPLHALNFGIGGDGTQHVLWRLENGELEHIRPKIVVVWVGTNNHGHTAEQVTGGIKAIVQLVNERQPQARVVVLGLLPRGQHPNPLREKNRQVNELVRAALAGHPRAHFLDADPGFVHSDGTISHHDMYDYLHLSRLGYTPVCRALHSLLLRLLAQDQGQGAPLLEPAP
The depositor's hits bear a star; x = no result shown.

SMILES	PAFAH1B2 inh	pPAFAH FP inh	PAFAH2 FP inh	PREPL inhibitor	Apaf1 inhib	PAFAH1B3 FP inh
Cc1ccc(S(=O)(=O)Nc2ccc(Nc3ccccc3)cc2)cc1	12.4	29.3*	3.5	-16.4	15.0	13.5
COc1ccccc1N1CCN(S(=O)(=O)CCNC(=O)C2CC2)CC1	-2.6	-3.0	-2.2	26.8	6.3	4.3
CN(CC(=O)Nc1ccc(F)c(F)c1F)C(=O)c1cc(S(=O)(=O)N(C)C)ccc1N1CCCC1	0.7	x	1.8	x	x	-1.5
O=C(Nc1ccc(C2=NCCN2)cc1)c1ccc(C(=O)Nc2ccc(C3=NCCN3)cc2)c([N+](=O)[O-])c1	1.8	8.3	-3.1	45.1*	-18.4	5.4
Cc1cc(O)ccc1C1(c2ccc(O)cc2C)OC(=O)c2ccccc21	4.4	8.7	0.1	-11.4	17.9	-6.1
CN1CCN(C(=O)c2ccc(S(=O)(=O)Nc3ccccc3)cc2)CC1	5.0	25.3*	1.7	-0.6	-11.0	1.0
COCC(=O)N1CCC(Oc2ccc(C(=O)N3C[C@H]4CC[C@H]3C4)cc2)CC1	3.5	6.8	4.3	4.3	-0.9	1.6
CCOC(=O)CN1C(=O)S/C(=C/c2ccco2)C1=O	6.0	3.5	5.4	-8.5	4.6	3.8
CCC(C)c1ccccc1NC(=O)COC(=O)c1ccc(N2CCCC2)c([N+](=O)[O-])c1 (centres undefined)	-2.4	30.1*	78.6*	0.1	8.1	4.1
CC(C)(C)c1ccc(OCC(=O)NNC(=S)NC(=O)c2ccccc2[N+](=O)[O-])c(Br)c1	38.9*	29.3*	11.6	0.9	11.0	6.2
CCc1ccc(S(=O)(=O)/N=C2/C=C(Sc3ncn[nH]3)C(=O)c3ccccc32)cc1	50.1*	5.5	40.8*	16.8	x	49.9*
CCC(C)NC(=O)COc1ccc(OCc2ccccc2)cc1 (centres undefined)	26.5*	6.3	8.5	4.9	3.5	3.6
Cc1ccc(S(=O)(=O)Nc2cc(C)c(O)c(S(=O)(=O)c3ccc(C)cc3)c2)cc1	34.0*	5.2	16.9	-0.8	2.1	8.1
COc1ccc(C2CC(c3ccccc3)=NN2c2ccc(S(N)(=O)=O)cc2)cc1OC (centres undefined)	0.5	5.4	6.9	29.0	16.7	1.8
Cc1cccc(CS(=O)(=O)Cc2ccc(C(=O)NCc3ccco3)o2)c1	-6.3	24.8*	3.3	-6.3	0.9	3.4
CCOC(=O)N/N=C(/C)c1ccc(N2C(=O)C3CCCCC3C2=O)cc1 (centres undefined)	6.4	-4.9	4.5	1.2	4.9	5.8
NC(=O)C(CC(=O)O)NC(=O)[C@@H]1CCCNc2c(I)cc([N+](=O)[O-])cc2C(=O)N[C@@H](CO)C(=O)N[C@@H](Cc2ccc(O)cc2)C(=O)N1 (some centres undefined)	8.3	26.3*	-1.5	-5.2	-3.7	7.3
CC(C)c1ccc(-c2nc(N3CCOCC3)[nH]c(=O)c2C#N)cc1	32.5*	4.0	-0.3	6.4	-2.1	7.2
O=C(CSc1ncn[nH]1)NCCOc1ccccc1	4.0	2.4	6.1	-2.7	-4.5	1.7
Cc1ccccc1C(=O)NNC(=O)CCCCC(=O)NNC(=O)c1ccccc1C	4.3	-0.1	5.4	-3.8	-9.1	5.7
CC(=O)Nc1ccc(S(=O)(=O)NCCC(=O)OCc2csc(CC(=O)Nc3ccccc3C)n2)cc1	-1.7	7.7	2.4	-2.0	7.0	-0.5
N#Cc1c(NC(=O)CSc2n[nH]c(N)n2)oc(-c2ccccc2)c1-c1ccccc1	25.0*	11.5	-3.2	-5.5	11.9	9.5
Cc1ccc(-n2nc(C(=O)c3ccccc3)n3c(=O)c(Cc4ccccc4)nnc23)cc1	-1.1	20.7	5.3	-0.4	4.2	-2.4
Cc1c(NC(=O)C(C)OC(=O)C23CC4CC(CC(Br)(C4)C2)C3)c(=O)n(-c2ccccc2)n1C (centres undefined)	48.0*	-8.0	-2.6	-9.2	12.4	2.1
CCOC(=O)C1=C(COC(=O)CSc2ccc(C)cc2C)NC(=O)NC1C (centres undefined)	7.1	x	3.7	x	10.4	6.6
SMILES	PAFAH1B2 inh	pPAFAH FP inh	PAFAH2 FP inh	PREPL inhibitor	Apaf1 inhib	PAFAH1B3 FP inh
CCOC(=O)c1ccc(NC(=O)CC2C(=O)N(c3ccc(F)cc3)C(=O)N2CCC(C)C)cc1 (centres undefined)	0.7	0.8	-6.8	3.9	4.6	15.4
COc1ccccc1C(=O)NC(C)C(c1cccs1)N1CCOCC1 (centres undefined)	-0.1	-0.1	4.8	-1.1	-16.5	8.7
CC1=C(C)N(C)[C@H](c2ccccc2Br)[C@H](O)C1=O	6.5	x	2.2	x	x	10.1
COc1ccc(O)c(C(=O)c2cc(SCC(=O)O)c3nc4sc5c(c4c(=O)n3c2)CCCC5)c1	0.7	28.1*	-5.0	20.7	4.5	14.8
CNc1ncnc2sc(-c3ccccc3)cc12	-0.4	8.3	-0.2	2.0	-10.0	6.5
Cc1ccc(S(=O)(=O)N(C)C)cc1NC(=O)COC(=O)CCC1CCCCC1	1.5	33.3*	20.6	-1.5	18.1	8.4
O=S(=O)(Nc1ccc(Br)cc1)c1cccc(NS(=O)(=O)c2cccs2)c1	74.7*	x	43.3*	x	x	-0.5
CCN(CC)c1ccc(NC(=O)COC(=O)CSc2ccc(Br)cc2C)cc1	8.9	18.1	3.8	16.2	18.0	-0.2
O=C(O/N=C1/CCCc2occc21)c1ccc(Cl)cc1Cl	33.7*	0.1	7.9	-4.9	0.2	1.8
CC(C)c1ccc(C(C)NC(=O)C2CCCC2)cc1 (centres undefined)	4.1	3.2	3.8	14.7	4.6	11.7
CC(C)NC(=O)C12CC3CC(C1)CC(C(=O)NC(C)C)(C3)C2	-0.6	2.2	-0.3	-7.2	-5.9	-5.8
CN(c1ccc(OCC(=O)OCC(=O)NC2CCCC2)cc1)S(=O)(=O)c1ccc2ccccc2c1	-0.2	1.8	2.6	2.0	19.3	0.6
COCCn1c(SCC(=O)Nc2cc(C(C)(C)C)nn2-c2ccccc2)nc2ccccc2c1=O	1.2	2.5	-0.7	1.5	7.2	1.6
COc1ccc(-n2c(C)cc(C(=O)CN3C(=O)NC4(CCCc5sccc54)C3=O)c2C)cc1 (centres undefined)	2.5	25.0*	5.3	-3.3	14.6	0.6
Cc1cc(C)cc(NC(=O)C2CCCN2S(=O)(=O)c2ccc3c(c2)n(C)c(=O)c(=O)n3C)c1 (centres undefined)	-3.3	0.9	2.9	10.3	-4.1	2.7
OCC[C@@H]1C[C@H](O)[C@@H](O)[C@@]2(CCCO2)O1	6.4	4.8	3.2	-6.4	0.2	1.7
COCCN1C(=S)N[C@@H](c2cccc(F)c2)C(C(=O)OC)=C1C	x	0.6	x	-5.4	57.4*	x
CCOc1ccc2nc(SCC(=O)NCc3ccco3)sc2c1	-0.2	5.9	-5.8	-1.6	1.4	-3.3

Assay outcomes deposited in PubChem BioAssay by several laboratories.
